The nature of series [1]: Plasma clearance in cynomolgus monkey at 1 mg/kg, iv and 5 mg/kg, po. The series is classed as ADME, organism-based, Macaca fascicularis. Summed up:
(§1)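 Single-compound PK. Intravenous dose 1 mg/kg given as a 60% PEG solution. Oral dose 5 mg/kg given as an aqueous suspension in 1% methylcellulose. Plasma clearance, steady-state volume of distribution, half-life and oral bioavailability were determined from these doses.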

A short description of series [2]: Volume of distribution at steady state in rat at 1 mg/kg, iv and 5 mg/kg, po. Format: ADME, organism-based. The settings on record: in vivo, read-out: Vdss. In a few lines: as §1
The test system of a further series is MDR1. The series can be described thus: Apparent permeability from apical to basolateral side in MDCK cells expressing human MDR1 at 5 uM after 60 to 180 mins by LC-MS/MS analysis. As to conditions: dog. The series is classed as ADME, cell-based, Canis lupus familiaris.
Series [3] can be described thus: Plasma clearance in mouse at 1 mg/kg, iv and 5 mg/kg, po. The series is classed as ADME, organism-based. Summed up:
as §1

Series [4] has as its target Proto-oncogene tyrosine-protein kinase Src (Homo sapiens) (UniProt P12931). The series can be described thus: Inhibition of Src (unknown origin) at 0.1 uM. Summed up: (§2)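 Kinase selectivity panel of 298 kinases, test compound at 0.1 μM, percent inhibition reported.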
Series [5] is described as follows: Oral bioavailability in cynomolgus monkey at 5 mg/kg. Format: ADME, organism-based, Macaca fascicularis. The settings on record: in vivo. In a few lines:
as §1

A short description of series [6]: Volume of distribution at steady state in dog at 1 mg/kg, iv and 5 mg/kg, po. The series is classed as ADME, organism-based, Canis lupus familiaris. The settings on record: in vivo, read-out: Vdss. In a few lines:
as §1

For series [7], the target named is Mitogen-activated protein kinase 9 (Homo sapiens, UniProt P45984). The series can be described thus: Inhibition of JNK2 (unknown origin).
Chain of Mitogen-activated protein kinase 9 (P45984 whole entry): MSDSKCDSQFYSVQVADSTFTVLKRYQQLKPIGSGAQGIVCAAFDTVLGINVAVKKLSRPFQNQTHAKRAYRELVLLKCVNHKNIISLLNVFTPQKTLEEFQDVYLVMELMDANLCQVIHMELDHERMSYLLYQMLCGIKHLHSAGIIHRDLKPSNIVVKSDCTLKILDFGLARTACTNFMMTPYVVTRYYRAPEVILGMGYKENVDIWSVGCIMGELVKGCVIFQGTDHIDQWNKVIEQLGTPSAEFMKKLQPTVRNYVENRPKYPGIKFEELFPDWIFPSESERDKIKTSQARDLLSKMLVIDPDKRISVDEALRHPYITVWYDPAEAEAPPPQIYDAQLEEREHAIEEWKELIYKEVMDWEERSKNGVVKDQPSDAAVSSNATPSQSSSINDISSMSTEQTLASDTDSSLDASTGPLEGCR
The target in series [8] is Proto-oncogene tyrosine-protein kinase Src (Homo sapiens) (UniProt P12931). Description: Inhibition of Src_N1 (unknown origin) at 0.1 uM. In a few lines: as §2
Chain of Proto-oncogene tyrosine-protein kinase Src (Homo sapiens) (P12931 2-536 limits assumed): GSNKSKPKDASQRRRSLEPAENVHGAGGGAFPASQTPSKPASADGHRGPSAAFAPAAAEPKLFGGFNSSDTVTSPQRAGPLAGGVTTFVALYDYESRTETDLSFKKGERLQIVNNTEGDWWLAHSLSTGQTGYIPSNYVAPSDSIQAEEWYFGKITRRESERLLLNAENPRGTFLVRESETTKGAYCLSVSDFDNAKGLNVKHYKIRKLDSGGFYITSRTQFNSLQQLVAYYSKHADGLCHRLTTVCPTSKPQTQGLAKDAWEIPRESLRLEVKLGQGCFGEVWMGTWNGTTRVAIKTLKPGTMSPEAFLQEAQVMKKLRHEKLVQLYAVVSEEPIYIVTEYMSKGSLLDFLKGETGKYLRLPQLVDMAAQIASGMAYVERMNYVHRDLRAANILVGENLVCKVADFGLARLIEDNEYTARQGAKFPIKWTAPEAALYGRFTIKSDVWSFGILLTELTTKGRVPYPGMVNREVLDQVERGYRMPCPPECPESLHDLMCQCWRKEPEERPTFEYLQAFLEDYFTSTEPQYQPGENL
For series [9], the target named is Mitogen-activated protein kinase kinase kinase 10 (Homo sapiens, UniProt Q02779). The series can be described thus: Inhibition of MLK2 (unknown origin).
Chain of Mitogen-activated protein kinase kinase kinase 10 (Q02779 whole entry): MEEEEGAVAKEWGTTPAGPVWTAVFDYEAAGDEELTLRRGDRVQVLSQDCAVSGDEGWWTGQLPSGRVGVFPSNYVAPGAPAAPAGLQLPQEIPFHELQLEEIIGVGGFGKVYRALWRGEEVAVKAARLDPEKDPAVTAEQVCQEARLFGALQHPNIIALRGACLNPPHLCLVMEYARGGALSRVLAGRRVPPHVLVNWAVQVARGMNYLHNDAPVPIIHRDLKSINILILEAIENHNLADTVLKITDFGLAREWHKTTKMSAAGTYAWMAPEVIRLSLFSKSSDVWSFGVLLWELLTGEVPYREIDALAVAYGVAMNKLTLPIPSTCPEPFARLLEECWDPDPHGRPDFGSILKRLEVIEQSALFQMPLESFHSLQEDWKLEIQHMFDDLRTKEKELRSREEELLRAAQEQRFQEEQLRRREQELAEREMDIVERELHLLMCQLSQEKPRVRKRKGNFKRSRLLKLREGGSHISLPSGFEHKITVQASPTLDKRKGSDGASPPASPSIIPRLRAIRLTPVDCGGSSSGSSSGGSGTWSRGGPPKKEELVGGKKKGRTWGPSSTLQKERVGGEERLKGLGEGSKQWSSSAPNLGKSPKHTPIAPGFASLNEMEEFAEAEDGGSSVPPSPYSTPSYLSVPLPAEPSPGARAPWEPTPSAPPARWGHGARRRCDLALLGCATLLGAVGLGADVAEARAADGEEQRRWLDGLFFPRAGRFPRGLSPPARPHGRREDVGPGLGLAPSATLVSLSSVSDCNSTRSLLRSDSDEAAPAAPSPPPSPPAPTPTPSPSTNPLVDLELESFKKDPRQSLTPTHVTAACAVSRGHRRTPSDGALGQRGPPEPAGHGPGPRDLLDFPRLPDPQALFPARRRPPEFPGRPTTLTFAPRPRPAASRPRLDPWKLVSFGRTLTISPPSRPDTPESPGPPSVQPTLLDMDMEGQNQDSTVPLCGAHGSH
A short description of series [10]: Half life in rat at 1 mg/kg, iv and 5 mg/kg, po. Format: ADME, organism-based. As to conditions: in vivo. Summed up:
as §1

The target in series [11] is Mitogen-activated protein kinase 8 (Homo sapiens, UniProt P45983). Description: Inhibition of JNK1 (unknown origin).
Chain of Mitogen-activated protein kinase 8 (P45983 whole entry): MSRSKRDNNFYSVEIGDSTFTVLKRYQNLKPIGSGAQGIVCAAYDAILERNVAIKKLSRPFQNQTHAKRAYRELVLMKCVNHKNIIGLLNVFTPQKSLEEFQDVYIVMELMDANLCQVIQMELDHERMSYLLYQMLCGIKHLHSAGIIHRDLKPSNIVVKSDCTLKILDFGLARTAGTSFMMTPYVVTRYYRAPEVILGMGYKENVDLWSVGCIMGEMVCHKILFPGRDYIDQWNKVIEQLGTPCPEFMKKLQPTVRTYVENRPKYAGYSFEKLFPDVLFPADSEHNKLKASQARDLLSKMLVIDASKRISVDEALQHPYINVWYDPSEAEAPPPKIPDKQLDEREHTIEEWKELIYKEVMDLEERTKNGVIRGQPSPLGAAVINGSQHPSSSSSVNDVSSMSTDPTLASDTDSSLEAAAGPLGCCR
Series [12] deals with Tyrosine-protein kinase Lck (Homo sapiens) (UniProt P06239). The series can be described thus: Inhibition of LCK (unknown origin) at 0.1 uM. In a few lines: as §2
Chain of Tyrosine-protein kinase Lck (Homo sapiens) (P06239 2-509 limits assumed): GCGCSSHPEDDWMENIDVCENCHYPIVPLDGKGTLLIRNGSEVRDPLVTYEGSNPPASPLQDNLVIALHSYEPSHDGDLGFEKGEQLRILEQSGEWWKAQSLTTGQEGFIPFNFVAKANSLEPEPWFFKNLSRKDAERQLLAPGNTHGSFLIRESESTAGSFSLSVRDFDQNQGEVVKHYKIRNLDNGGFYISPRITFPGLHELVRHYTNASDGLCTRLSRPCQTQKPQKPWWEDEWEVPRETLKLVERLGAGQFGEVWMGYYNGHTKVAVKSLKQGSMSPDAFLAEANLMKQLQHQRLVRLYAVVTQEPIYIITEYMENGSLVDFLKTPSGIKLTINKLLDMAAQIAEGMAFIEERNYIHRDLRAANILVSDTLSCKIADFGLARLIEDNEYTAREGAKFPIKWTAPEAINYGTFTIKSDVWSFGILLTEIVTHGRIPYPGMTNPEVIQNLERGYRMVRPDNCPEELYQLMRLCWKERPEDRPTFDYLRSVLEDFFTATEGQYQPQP
The next series deals with Mus musculus. Description: Neuroprotective activity against po dosed C57Bl/6 mouse optic nerve crush model assessed as reduction of phosphorylated c-Jun level in retina administered 30 mins prior to nerve crush injury measured after 6 hrs by MSD ELISA. The series is classed as functional, organism-based. Summed up: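 C57Bl/6 mice dosed orally at two dose levels (MCT suspension) or vehicle, 30 min before optic nerve crush. Retinal p-c-Jun measured 6 h post-injury by MSD ELISA, expressed relative to uncrushed vehicle controls. N = 5 vehicle, 6 per treated group. Mean ± SEM.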

Series [13] can be described thus: Volume of distribution at steady state in mouse at 1 mg/kg, iv and 5 mg/kg, po. The series is classed as ADME, organism-based. The settings on record: in vivo, read-out: Vdss. Summed up: as §1
A short description of series [14]: Volume of distribution at steady state in cynomolgus monkey at 1 mg/kg, iv and 5 mg/kg, po. Format: ADME, organism-based, Macaca fascicularis. The settings on record: in vivo, read-out: Vdss. In a few lines: as §1
For series [15], the target named is Tyrosine-protein kinase SYK (Homo sapiens) (UniProt P43405). The series can be described thus: Inhibition of Syk (unknown origin) at 0.1 uM. Summed up:
as §2

The target in series [16] is Serine/threonine-protein kinase 16 (Homo sapiens) (UniProt O75716). Description: Inhibition of STK16 (unknown origin) at 0.1 uM. Summed up: as §2
Chain of Serine/threonine-protein kinase 16 (Homo sapiens) (O75716 whole entry): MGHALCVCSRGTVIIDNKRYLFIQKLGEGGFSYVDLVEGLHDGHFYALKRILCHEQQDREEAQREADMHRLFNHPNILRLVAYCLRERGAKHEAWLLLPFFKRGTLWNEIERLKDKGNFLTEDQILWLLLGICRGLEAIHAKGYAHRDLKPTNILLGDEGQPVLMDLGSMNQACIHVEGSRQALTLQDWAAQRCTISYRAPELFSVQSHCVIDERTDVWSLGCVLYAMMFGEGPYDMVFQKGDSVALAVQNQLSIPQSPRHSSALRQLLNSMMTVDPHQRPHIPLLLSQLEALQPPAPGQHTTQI
Series [17] has as its target T1, Ephrin type-A receptor 1 (Homo sapiens) (UniProt P21709).
T1 sequence (whole entry): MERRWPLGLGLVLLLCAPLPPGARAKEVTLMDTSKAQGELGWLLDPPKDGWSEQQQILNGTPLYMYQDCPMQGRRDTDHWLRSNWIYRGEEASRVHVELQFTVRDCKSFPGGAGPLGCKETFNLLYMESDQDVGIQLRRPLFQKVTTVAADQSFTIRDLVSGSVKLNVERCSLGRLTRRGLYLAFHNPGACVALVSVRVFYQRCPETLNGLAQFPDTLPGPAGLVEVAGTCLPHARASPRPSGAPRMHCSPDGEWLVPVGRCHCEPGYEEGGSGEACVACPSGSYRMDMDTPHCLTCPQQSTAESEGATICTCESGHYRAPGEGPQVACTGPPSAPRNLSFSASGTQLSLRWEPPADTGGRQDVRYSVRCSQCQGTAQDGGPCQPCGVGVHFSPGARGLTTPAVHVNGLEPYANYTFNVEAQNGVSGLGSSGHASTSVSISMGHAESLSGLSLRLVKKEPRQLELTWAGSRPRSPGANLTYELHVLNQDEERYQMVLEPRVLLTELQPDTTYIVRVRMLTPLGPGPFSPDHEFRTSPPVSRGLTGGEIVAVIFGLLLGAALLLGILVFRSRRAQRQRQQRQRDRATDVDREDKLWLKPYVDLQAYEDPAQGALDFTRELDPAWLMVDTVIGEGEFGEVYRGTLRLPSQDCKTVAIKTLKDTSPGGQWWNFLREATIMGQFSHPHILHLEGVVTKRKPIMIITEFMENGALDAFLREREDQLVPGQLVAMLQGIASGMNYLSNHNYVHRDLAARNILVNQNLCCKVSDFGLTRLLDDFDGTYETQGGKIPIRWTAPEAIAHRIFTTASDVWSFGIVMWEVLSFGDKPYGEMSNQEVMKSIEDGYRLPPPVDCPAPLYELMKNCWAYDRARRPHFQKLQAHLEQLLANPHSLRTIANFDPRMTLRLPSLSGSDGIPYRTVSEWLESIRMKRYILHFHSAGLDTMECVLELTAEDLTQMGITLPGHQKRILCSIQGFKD
Description: Inhibition of EphA1 (unknown origin) at 0.1 uM. Summed up:
as §2

Broadly, the Papp A→B is the apparent permeability from the apical to the basolateral side of a cell layer. As a reminder, the inhibition is the percentage by which the read-out fell short of the control. Usually bioavailability stands for the share of a dose that reaches the circulation, judged against a reference dose that is usually intravenous. As a reminder, the IC50 is the concentration at which inhibition is half-maximal. Usually half-life stands for the time in which the quantity being followed falls by half.

The structures appear in SMILES notation.

Regarding `N#Cc1ccnc(Nc2cc(C3CCN(C4COC4)CC3)cc(N3CCC(F)(F)C3)n2)c1`, the clearance in series [1] was 16 mL/min/kg; in [3] it was 56 mL/min/kg. For the same compound, the Vd was 3.7 L/kg in series [2], 6.5 L/kg in series [6], 2.5 L/kg in series [13] and 3.1 L/kg in series [14]. Besides, the apical-to-basolateral permeability (Papp A→B) at 5 µM in the series with MDR1 was determined as 6 ×10⁻⁶ cm/s. For the same compound, the inhibition in series [4], in series [8], in series [12], in series [15], in series [16] and in series [17] was greater than 80% throughout. In series [5], the bioavailability is 19%. The IC50 came out at 0.514 µM in series [7], 0.767 µM in series [9] and 0.129 µM in series [11]. In series [10], the half-life is 1.8 h. The Activity entry in the series on Mus musculus was “Dose-dependent effect”.

(Values after ChEMBL document CHEMBL3393025, “Discovery of dual leucine zipper kinase (DLK, MAP3K12) inhibitors with activity in neurodegeneration models” (J Med Chem, 2015).)
